From PubChem BioAssay AID624259 (Broad Institute, 2012)
Several values for one entry are separate records, joined by “and”; a condition that tells them apart may be missing. Equal entries are not always repeated. Activity calls are given as the source filed them.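 Rule for the calls: active = luminescence drop whose fitted half-maximal dose is at or below twice the top valid tested dose; inconclusive = flat fit with 30 to 70% inhibition, or poor fit; inactive = the rest, including signal rises.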

Experiments:
[1] = test system: SK-MEL-5 TRPM1-promoter luciferase reporter, 24 h; experiment: TRPM1 promoter luciferase signal reduction, dose response, MITF inhibitor project, cell-based, SK-MEL-5, dry powder samples, set 3 (AID 624259)
Method in brief: (§1)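 Material: SK-MEL-5 TRPM1-promoter luciferase reporter cells; Compound dosing: 100 nL DMSO compound solution per well; Schedule: compound exposure 24 h, 37 °C; Measured by: luminescence after SteadyGlo luciferase reagent addition; Read-out basis: loss of TRPM1 reporter luminescence; Control set: parthenolide as positive (inhibition) control.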

[2] = as above; conditions: SK-MEL-5 TRPM1-promoter luciferase reporter, 24 h; at 35 µM (top of the series)
Method in brief: as §1

Compound `C=CCNC1=C(N2CCN(C)CC2)C(=O)c2ccccc2C1=O` has an AC50 [1] of 7.93 µM.

`O=C1C(NS(=O)(=O)c2cccs2)=C(N2CCOCC2)C(=O)c2ccccc21` gave an AC50 [1] of 14.9 µM.

Work on `O=C(NC1=C(N2CCOCC2)C(=O)c2ccccc2C1=O)c1ccccc1` yielded an AC50 [1] of 11.1 µM.

For `O=C1C(Nc2ccccc2)=C(N2CCOCC2)C(=O)c2ccccc21`, the AC50 [1] was 8.43 µM.

Compound `O=C1C(NS(=O)(=O)c2ccc(Br)cc2)=C(N2CCOCC2)C(=O)c2ccccc21` has an AC50 [1] of 13.2 µM.

`CN1CCN(C2=C(NC(=O)c3ccccc3)C(=O)c3ccccc3C2=O)CC1` showed an AC50 [1] of 1.13 µM.

`C=CCNC1=C(N2CCN(CC)CC2)C(=O)c2ccccc2C1=O` gave an AC50 [1] of 11.3 µM.

Work on `COc1ccc(C2=C(NC(C)=O)C(=O)c3ccccc3C2=O)cc1` yielded an AC50 [1] of 6.89 µM.

For `O=C(NC1=C(c2ccc(Oc3ccccc3)cc2)C(=O)c2ccccc2C1=O)c1ccccc1`, the activity change, negative = inhibition [2] was 17.5% (inactive).

For `COc1ccc(C2=C(NC(=O)c3ccccc3OC)C(=O)c3ccccc3C2=O)cc1`, the activity change, negative = inhibition [2] was 14.6% (inactive).

In the case of `C=CCNC1=C(NCC=C)C(=O)c2ccccc2C1=O`, the activity change, negative = inhibition [2] is reported as -10.6% (inactive).

With `O=C(NC1=C(c2ccccc2)C(=O)c2ccccc2C1=O)c1ccc(Br)cc1` the AC50 [1] was 18.1 µM.

`C=CCNC1=C(NCCN(CC)CC)C(=O)c2ccccc2C1=O` gave an AC50 [1] of 3.05 µM.

In the case of `O=C(NC1=C(c2ccc(OC(F)(F)F)cc2)C(=O)c2ccccc2C1=O)c1ccco1`, the AC50 [1] is reported as 31.1 µM.

Work on `COc1ccc(C2=C(NC(=O)c3cccc(Cl)c3)C(=O)c3ccccc3C2=O)cc1` yielded an AC50 [1] of 33.5 µM.

In the case of `C=CCNC1=C(N2CCOCC2)C(=O)c2ccccc2C1=O`, the AC50 [1] is reported as 3.46 µM.

With `COc1ccc(C(=O)NC2=C(c3ccc(OC(F)(F)F)cc3)C(=O)c3ccccc3C2=O)cc1` the activity change, negative = inhibition [2] was -7.11% (inactive).

Compound `C=CCNC1=C(NCCCN(CC)CC)C(=O)c2ccccc2C1=O` has an AC50 [1] of 5.77 µM.

Work on `CC(=O)NC1=C(c2ccc(Cl)cc2)C(=O)c2ccccc2C1=O` yielded an AC50 [1] of 8 µM.

In the case of `CC(=O)NC1=C(c2cccc(Cl)c2)C(=O)c2ccccc2C1=O`, the AC50 [1] is reported as 7.59 µM.

With `CN1CCN(C2=C(NS(=O)(=O)c3ccc(Br)cc3)C(=O)c3ccccc3C2=O)CC1` the AC50 [1] was 2.07 µM.

In the case of `CC(=O)NC1=C(c2ccccc2)C(=O)c2ccccc2C1=O`, the AC50 [1] is reported as 8.08 µM.

Work on `CCN1CCN(C2=C(NS(=O)(=O)c3ccc(Br)cc3)C(=O)c3ccccc3C2=O)CC1` yielded an AC50 [1] of 12.6 µM.

For `CN1CCN(C2=C(NS(=O)(=O)c3cccs3)C(=O)c3ccccc3C2=O)CC1`, the AC50 [1] was 2.69 µM.

For `C=CCNC1=C(NCCCN2CCOCC2)C(=O)c2ccccc2C1=O`, the AC50 [1] was 8.83 µM.

With `COc1ccc(C2=C(NC(=O)c3ccc(OC)cc3-c3cccc(OC)c3)C(=O)c3ccccc3C2=O)cc1` the activity change, negative = inhibition [2] was 25.2% (inactive).

For `CC1CCN(CC(CS(=O)(=O)c2ccc([N+](=O)[O-])cc2)N2CCC(C)CC2)CC1` (stereo not given), the AC50 [1] was 14.2 µM.

`O=C(NC1=C(c2ccccc2)C(=O)c2ccccc2C1=O)c1ccco1` showed an AC50 [1] of 9.91 µM.

Compound `COc1cccc(-c2cc(C(=O)NC3=C(Cl)C(=O)c4ccccc4C3=O)ccc2OC)c1` has an AC50 [1] of 10.4 µM.

With `C=CCNC1=C(Cl)C(=O)c2ccccc2C1=O` the AC50 [1] was 4.57 µM and 4.74 µM.

Work on `CCN1c2ccccc2NC2N=C(OC)C(c3ccccc3)C21` (stereo not given) yielded an AC50 [1] of 4.27 µM.

Compound `NC1=C(c2ccccc2)C(=O)c2ccccc2C1=O` has an AC50 [1] of 14.5 µM.

`COc1ccc(S(=O)(=O)N(C(C)=O)c2ccc(OC(C)=O)c3ccccc23)cc1[N+](=O)[O-]` showed an AC50 [1] of 11.5 µM.

For `O=C(NC1=C(c2ccccc2)C(=O)c2ccccc2C1=O)c1ccccc1`, the AC50 [1] was 10.5 µM.

For `O=C(CNc1cccc2ccccc12)N/N=C/c1ccc([N+](=O)[O-])o1`, the AC50 [1] was 3.08 µM.

For `CCN1CCN(C2=C(NC(=O)c3ccccc3)C(=O)c3ccccc3C2=O)CC1`, the AC50 [1] was 1.27 µM.

With `CC(=O)NC1=C(c2ccc3c(c2)oc2ccccc23)C(=O)c2ccccc2C1=O` the AC50 [1] was 5.89 µM.

In the case of `C=CCNC1=C(N2CCCCC2)C(=O)c2ccccc2C1=O`, the AC50 [1] is reported as 0.722 µM.

Compound `COc1ccc(C2=C(NC(=O)c3ccc(Cl)cc3)C(=O)c3ccccc3C2=O)cc1` has an AC50 [1] of 33.6 µM.

Work on `O=C(NC1=C(c2ccc(OC(F)(F)F)cc2)C(=O)c2ccccc2C1=O)c1ccccc1` yielded an AC50 [1] of 31.3 µM.

Work on `Cc1nc2ccccc2n1/N=C/c1ccc([N+](=O)[O-])s1` yielded an AC50 [1] of 3.29 µM.

`COc1ccc(C(=O)NC2=C(c3ccccc3)C(=O)c3ccccc3C2=O)cc1` showed an AC50 [1] of 14.7 µM.

`O=C(NC1=C(Cl)C(=O)c2ccccc2C1=O)c1ccccc1` showed an AC50 [1] of 1.1 µM.

Work on `O=C(NC1=C(N2CCSCC2)C(=O)c2ccccc2C1=O)c1ccccc1` yielded an AC50 [1] of 5.8 µM.

Compound `O=C1C(NS(=O)(=O)c2ccc(Br)cc2)=C(N2CCCCC2)C(=O)c2ccccc21` has an AC50 [1] of 20.1 µM.

Work on `O=C(NC1=C(c2ccc(OC(F)(F)F)cc2)C(=O)c2ccccc2C1=O)c1ccc(Br)cc1` yielded an AC50 [1] of 35.1 µM.

Work on `CCN1CCN(C2=C(NS(=O)(=O)c3cccs3)C(=O)c3ccccc3C2=O)CC1` yielded an AC50 [1] of 6.16 µM.

`COc1ccc(C2=C(NC(=O)c3ccccc3Cl)C(=O)c3ccccc3C2=O)cc1` gave an AC50 [1] of 11.8 µM.

`COc1ccc(C2=C(NC(=O)c3cccc(OC)c3)C(=O)c3ccccc3C2=O)cc1` showed an AC50 [1] of 17.5 µM.

`CC(=O)NC1=C(c2ccc(Oc3ccccc3)cc2)C(=O)c2ccccc2C1=O` gave an AC50 [1] of 28.1 µM.

For `O=C(NC1=C(c2ccc(OC(F)(F)F)cc2)C(=O)c2ccccc2C1=O)c1ccccc1F`, the AC50 [1] was 34.7 µM.

In the case of `Cc1ccc(C(=O)NC2=C(c3ccc(OC(F)(F)F)cc3)C(=O)c3ccccc3C2=O)o1`, the AC50 [1] is reported as 27.5 µM.

`Cc1ccc(C(=O)NC2=C(c3ccccc3)C(=O)c3ccccc3C2=O)o1` showed an AC50 [1] of 9.24 µM.

`C=CCNC1=C(N2CCSCC2)C(=O)c2ccccc2C1=O` gave an AC50 [1] of 3.98 µM.

For `C=C1C(=O)OC2C1CC/C(C)=C\CCC1(C)OC21` (stereo not given), the AC50 [1] was 7.5 µM.

With `COc1cccc(C2=C(NC(=O)c3ccccc3)C(=O)c3ccccc3C2=O)c1` the AC50 [1] was 32 µM.

`C=CCNC1=C(NS(=O)(=O)c2ccc(Br)cc2)C(=O)c2ccccc2C1=O` showed an AC50 [1] of 22.9 µM.

In the case of `COc1ccc(C2=C(NC(=O)c3ccc4ccccc4c3)C(=O)c3ccccc3C2=O)cc1`, the activity change, negative = inhibition [2] is reported as 24.2% (inactive).

Work on `COc1ccc(C(=O)NC2=C(c3ccc(OC)cc3)C(=O)c3ccccc3C2=O)cc1` yielded an AC50 [1] of 11.9 µM.

Work on `O=C1C(NS(=O)(=O)c2ccc(Br)cc2)=C(N2CCSCC2)C(=O)c2ccccc21` yielded an AC50 [1] of 35.5 µM.
